According to ChEMBL document CHEMBL4689842, “EUbOPEN Chemogenomics Library wave 1” (2021):

How the values were obtained:
Format in all cases: toxicity, cell-based
[1] = system: HEK-293T; assay: Multiplex assay against HEK293T; settings: human;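 on Population Tubulin-Different-Phenotype (%): share of the cells with healthy nuclei that show this phenotype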
In short: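 With compound added, live cells were imaged on a CQ1 microscope at 37°C and 5% CO2; staining with Hoechst33342, BioTracker Green Microtubule Cytoskeleton Dye, MitoTracker Red and Annexin V Alexa Fluor 680 had been done at seeding. The CellPathfinder machine-learning gating scheme split cells into Hoechst high-intensity objects or normal cells, normal cells into healthy, pyknosed or fragmented nuclei, and pyknosed cells into mitotic or apoptotic. The tubulin, mitochondrial-mass and membrane-permeability phenotypes are per cents of healthy-nucleus cells.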

[2] = system: HEK-293T; assay: Incucyte cell viability with HEK293T; settings: human, 10 µM, compound concentration 10 uM; further: filed as whole numbers so only -1 and 0 and 1 occur
[3] = system: Fibroblast; assay: Incucyte cell viability with human fibroblast; settings: 10 µM, compound concentration 10 uM; further: filed as whole numbers so only -1 and 0 and 1 occur
[4] = 12 h, 1 µM, compound concentration 1 uM, replicate 1
[5] = 12 h, 1 µM, compound concentration 1 uM, replicate 2
[6] = 12 h, 10 µM, compound concentration 10 uM, replicate 1
[7] = 12 h, 10 µM, compound concentration 10 uM, replicate 2
[8] = 24 h, 1 µM, compound concentration 1 uM, replicate 1
[9] = 24 h, 1 µM, compound concentration 1 uM, replicate 2
[10] = 24 h, 10 µM, compound concentration 10 uM, replicate 1
[11] = 24 h, 10 µM, compound concentration 10 uM, replicate 2
[12] = 48 h, 1 µM, compound concentration 1 uM, replicate 1
[13] = 48 h, 1 µM, compound concentration 1 uM, replicate 2
[14] = 48 h, 10 µM, compound concentration 10 uM, replicate 1
[15] = 48 h, 10 µM, compound concentration 10 uM, replicate 2
[16] = 6 h, replicate number 1, timepoint 6 hours
[17] = 12 h, replicate number 1, timepoint 12 hours
[18] = 18 h, replicate number 1, timepoint 18 hours
[19] = 24 h, replicate number 1, timepoint 24 hours

## COc1ccc(NS(=O)(=O)c2sc3ccc(Cl)cc3c2C)cc1N1CCNCC1.Cl
[1]; [4]
  Population Apoptotic (%): 40%
  Population Fragmented Nuclei (%): 17%
  Population Healthy Nuclei (%): 36%
  Population Hoechst High Intensity Objects (%): 35%
  Population Membrane Permeable-Phenotype (%): 5%
  Population Mitochondria Different-Phenotype (%): 66%
  Population Mitotic Cells (%): 59%
  Population Normal (%): 64%
  Population Pyknosed Nuclei (%): 45%
  Population Tubulin-Different-Phenotype (%): 32%
  Total Cell Count: 385
[1]; [5]
  Population Apoptotic (%): 15%
  Population Fragmented Nuclei (%): 5%
  Population Healthy Nuclei (%): 41%
  Population Hoechst High Intensity Objects (%): 3%
  Population Membrane Permeable-Phenotype (%): 15%
  Population Mitochondria Different-Phenotype (%): 25%
  Population Mitotic Cells (%): 84%
  Population Normal (%): 96%
  Population Pyknosed Nuclei (%): 53%
  Population Tubulin-Different-Phenotype (%): 39%
  Total Cell Count: 233
[1]; [6]
  Population Apoptotic (%): 71%
  Population Fragmented Nuclei (%): 7%
  Population Healthy Nuclei (%): 33%
  Population Hoechst High Intensity Objects (%): 12%
  Population Membrane Permeable-Phenotype (%): 4%
  Population Mitochondria Different-Phenotype (%): 99%
  Population Mitotic Cells (%): 28%
  Population Normal (%): 87%
  Population Pyknosed Nuclei (%): 59%
  Total Cell Count: 350
[1]; [7]
  Population Apoptotic (%): 57%
  Population Fragmented Nuclei (%): 3%
  Population Healthy Nuclei (%): 16%
  Population Hoechst High Intensity Objects (%): 4%
  Population Membrane Permeable-Phenotype (%): 6%
  Population Mitochondria Different-Phenotype (%): 86%
  Population Mitotic Cells (%): 42%
  Population Normal (%): 95%
  Population Pyknosed Nuclei (%): 79%
  Population Tubulin-Different-Phenotype (%): 96%
  Total Cell Count: 186
[1]; [8]
  Population Apoptotic (%): 46%
  Population Fragmented Nuclei (%): 21%
  Population Healthy Nuclei (%): 40%
  Population Hoechst High Intensity Objects (%): 39%
  Population Membrane Permeable-Phenotype (%): 2%
  Population Mitochondria Different-Phenotype (%): 61%
  Population Mitotic Cells (%): 53%
  Population Normal (%): 60%
  Population Pyknosed Nuclei (%): 38%
  Population Tubulin-Different-Phenotype (%): 43%
  Total Cell Count: 399
[1]; [9]
  Population Apoptotic (%): 22%
  Population Fragmented Nuclei (%): 4%
  Population Healthy Nuclei (%): 58%
  Population Hoechst High Intensity Objects (%): 2%
  Population Membrane Permeable-Phenotype (%): 4%
  Population Mitochondria Different-Phenotype (%): 36%
  Population Mitotic Cells (%): 77%
  Population Normal (%): 97%
  Population Pyknosed Nuclei (%): 36%
  Population Tubulin-Different-Phenotype (%): 54%
  Total Cell Count: 278
[1]; [10]
  Population Apoptotic (%): 74%
  Population Fragmented Nuclei (%): 10%
  Population Healthy Nuclei (%): 34%
  Population Hoechst High Intensity Objects (%): 21%
  Population Membrane Permeable-Phenotype (%): 4%
  Population Mitochondria Different-Phenotype (%): 98%
  Population Mitotic Cells (%): 25%
  Population Normal (%): 78%
  Population Pyknosed Nuclei (%): 54%
  Population Tubulin-Different-Phenotype (%): 97%
  Total Cell Count: 356
[1]; [11]
  Population Apoptotic (%): 90%
  Population Fragmented Nuclei (%): 4%
  Population Healthy Nuclei (%): 25%
  Population Hoechst High Intensity Objects (%): 8%
  Population Membrane Permeable-Phenotype (%): 2%
  Population Mitochondria Different-Phenotype (%): 97%
  Population Mitotic Cells (%): 9%
  Population Normal (%): 91%
  Population Pyknosed Nuclei (%): 70%
  Total Cell Count: 187
[1]; [12]
  Population Apoptotic (%): 47%
  Population Fragmented Nuclei (%): 23%
  Population Healthy Nuclei (%): 51%
  Population Hoechst High Intensity Objects (%): 29%
  Population Membrane Permeable-Phenotype (%): 1%
  Population Mitochondria Different-Phenotype (%): 37%
  Population Mitotic Cells (%): 52%
  Population Normal (%): 70%
  Population Pyknosed Nuclei (%): 25%
  Population Tubulin-Different-Phenotype (%): 32%
  Total Cell Count: 493
[1]; [13]
  Population Apoptotic (%): 15%
  Population Fragmented Nuclei (%): 4%
  Population Healthy Nuclei (%): 81%
  Population Hoechst High Intensity Objects (%): 4%
  Population Membrane Permeable-Phenotype (%): 3%
  Population Mitochondria Different-Phenotype (%): 9%
  Population Mitotic Cells (%): 84%
  Population Normal (%): 95%
  Population Pyknosed Nuclei (%): 14%
  Population Tubulin-Different-Phenotype (%): 41%
  Total Cell Count: 485
[1]; [14]
  Population Fragmented Nuclei (%): 13%
  Population Healthy Nuclei (%): 39%
  Population Hoechst High Intensity Objects (%): 26%
  Population Membrane Permeable-Phenotype (%): 0%
  Population Mitochondria Different-Phenotype (%): 100%
  Population Normal (%): 73%
  Population Pyknosed Nuclei (%): 47%
  Population Tubulin-Different-Phenotype (%): 95%
  Total Cell Count: 367
[1]; [15]
  Population Apoptotic (%): 77%
  Population Fragmented Nuclei (%): 4%
  Population Healthy Nuclei (%): 28%
  Population Hoechst High Intensity Objects (%): 15%
  Population Membrane Permeable-Phenotype (%): 6%
  Population Mitochondria Different-Phenotype (%): 95%
  Population Mitotic Cells (%): 22%
  Population Normal (%): 84%
  Population Pyknosed Nuclei (%): 67%
  Population Tubulin-Different-Phenotype (%): 91%
  Total Cell Count: 188
[2]; 0 h, replicate number 2, timepoint 0 hours
  Growth Rate: 1
[2]; [16]
  Growth Rate: 0
[2]; [17]
  Growth Rate: 0
[2]; [18]
  Growth Rate: 0
[2]; [19]
  Growth Rate: 0
[3]; 0 h, replicate number 1, timepoint 0 hours
  Growth Rate: 1
[3]; [16]
  Growth Rate: 1
[3]; 6 h, replicate number 2, timepoint 6 hours
  Growth Rate: 0
[3]; [17]
  Growth Rate: 0
[3]; [18]
  Growth Rate: 0
[3]; [19]
  Growth Rate: 0
